Test results reported in ChEMBL document CHEMBL2150931, “Design, synthesis, and biological activity of a novel series of human sirtuin-2-selective inhibitors” (J Med Chem, 2012).
Activity calls are given as the source filed them. No cut-off for these calls is given here.

How the values were obtained:
[1] = target: T1, NAD-dependent protein deacetylase sirtuin-1 (Homo sapiens) (UniProt Q96EB6); settings: HCT-116, 10 uM
T1 sequence (whole entry): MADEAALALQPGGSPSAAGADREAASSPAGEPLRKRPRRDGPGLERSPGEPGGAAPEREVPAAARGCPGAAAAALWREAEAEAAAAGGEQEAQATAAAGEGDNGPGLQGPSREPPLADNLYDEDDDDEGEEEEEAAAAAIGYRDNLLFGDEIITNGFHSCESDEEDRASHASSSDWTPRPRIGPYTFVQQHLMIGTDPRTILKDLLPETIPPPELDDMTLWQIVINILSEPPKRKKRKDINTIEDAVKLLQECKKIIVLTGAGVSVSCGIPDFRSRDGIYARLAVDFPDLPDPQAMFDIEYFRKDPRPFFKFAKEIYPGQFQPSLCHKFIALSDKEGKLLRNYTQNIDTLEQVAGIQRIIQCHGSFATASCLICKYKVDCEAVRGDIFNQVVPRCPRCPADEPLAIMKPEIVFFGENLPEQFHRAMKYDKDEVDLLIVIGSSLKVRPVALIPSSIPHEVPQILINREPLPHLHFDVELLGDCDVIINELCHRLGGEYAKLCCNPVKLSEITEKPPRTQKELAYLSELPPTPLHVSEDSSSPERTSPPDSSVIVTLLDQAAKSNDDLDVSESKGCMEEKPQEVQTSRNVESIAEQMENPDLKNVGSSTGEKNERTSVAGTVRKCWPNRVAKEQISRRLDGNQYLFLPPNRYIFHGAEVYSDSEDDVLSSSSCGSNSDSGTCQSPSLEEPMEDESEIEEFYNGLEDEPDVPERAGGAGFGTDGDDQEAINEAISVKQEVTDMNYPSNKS

[2] = target: T2, NAD-dependent protein deacetylase sirtuin-1 (Homo sapiens, UniProt Q96EB6); assay: Inhibition of human recombinant SIRT1 using Fluor de Lys-SIRT as substrate incubated for 60 mins prior to substrate addition measured after 60 mins by fluorimetric analysis
T2 sequence (Q96EB6 whole entry): T1 sequence (whole entry)
Summary of the method: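 Human recombinant SIRT1 run the same way: 60 min at 37 °C with 1 mM NAD⁺ and serial compound dilutions, then 25 μM Fluor de Lys-SIRT substrate for 60 min. Stopped with nicotinamide-containing Developer II and read 45 min later at ex 360/em 460 nm. IC₅₀ from logit regression of % inhibition vs control; means of ≥3 experiments.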

[3] = target: T1, NAD-dependent protein deacetylase sirtuin-1 (Homo sapiens); assay: Inhibition of human recombinant SIRT1 using Fluor de Lys-SIRT as substrate at 100 uM incubated for 60 mins prior to substrate addition measured after 60 mins by fluorimetric analysis
Summary of the method: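 Single-point SIRT1 test at 100 μM compound. Human recombinant enzyme with 1 mM NAD⁺ at 37 °C for 60 min, then 25 μM Fluor de Lys-SIRT substrate for 60 min. Stopped with nicotinamide developer; fluorescence read at 360/460 nm after 45 min. Inhibition expressed as % relative to uninhibited control wells.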

[4] = target: T3, NAD-dependent protein deacetylase sirtuin-2 (Homo sapiens, UniProt Q8IXJ6); assay: Inhibition of human recombinant SIRT2 using Fluor de Lys-SIRT as substrate incubated for 60 mins prior to substrate addition measured after 60 mins by fluorimetric analysis
T3 sequence (Q8IXJ6 whole entry): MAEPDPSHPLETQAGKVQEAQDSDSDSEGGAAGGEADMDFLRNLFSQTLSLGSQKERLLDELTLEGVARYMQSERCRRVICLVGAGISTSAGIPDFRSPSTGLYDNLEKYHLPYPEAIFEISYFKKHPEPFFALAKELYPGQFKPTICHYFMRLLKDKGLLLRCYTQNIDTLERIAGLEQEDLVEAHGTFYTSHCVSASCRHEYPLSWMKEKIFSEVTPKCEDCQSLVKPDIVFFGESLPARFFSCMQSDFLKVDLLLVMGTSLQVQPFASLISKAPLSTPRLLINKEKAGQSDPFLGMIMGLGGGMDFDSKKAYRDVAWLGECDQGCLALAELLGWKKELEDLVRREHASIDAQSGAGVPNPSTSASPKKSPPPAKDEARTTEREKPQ
Summary of the method: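 Human recombinant SIRT2 preincubated with 1 mM NAD⁺ and serial compound dilutions for 60 min at 37 °C, then 25 μM Fluor de Lys-SIRT substrate added. Reaction stopped at 60 min with Developer II containing nicotinamide. Fluorescence read 45 min later at ex 360/em 460 nm. % inhibition taken against control wells. IC₅₀ obtained by regression of log[Inh] vs logit % inhibition; means of ≥3 experiments.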

[5] = target: T4, NAD-dependent protein deacetylase sirtuin-2 (Homo sapiens) (UniProt Q8IXJ6); settings: HCT-116, 10 uM
T4 sequence (whole entry): T3 sequence (Q8IXJ6 whole entry)

inhibition [1]	IC50 [2]	inhibition [3]	IC50 [4]	inhibition [5]	SMILES
Active	–	–	–	–	NC(=O)C1CCCc2c1[nH]c1ccc(Cl)cc21 (stereo unspecified)
–	> 100 µM	13%	33 µM	–	NC(=O)c1ccccc1Nc1ccc(OCc2ccccc2)cc1
–	30 µM	–	–	Active	N#C/C(=C\c1ccc(-c2cc(Cl)ccc2Cl)o1)C(=O)Nc1cccc2ncccc12
